This passage reports inhibition and Ki results from ChEMBL document CHEMBL1133667, “A structure-affinity relationship study on derivatives of N-[2-[4-(4-Chlorophenyl)piperazin-1-yl]ethyl]-3-methoxybenzamide, a high-affinity and selective D(4) receptor ligand” (J Med Chem, 2000).

In experiment [1] the target is T1, Adrenergic receptor alpha-1 (Rattus norvegicus) (UniProt P15823+P23944+P43140). Kind of experiment: Tested in vitro for %inhibition against alpha-1 adrenergic receptor. It counts as protein assay. Conditions: concentration not given here. The procedure, abridged: (§1)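 Drug at 10^-5–10^-11 M, 50 min at 25 °C. Filtered on GF/B filters presoaked in 0.5% polyethylenimine. Nonspecific binding with 1 µM prazosin. Percentage inhibition of specific binding reported at the stated concentration.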

Experiment [2] deals with T2, 5-hydroxytryptamine receptor 1A (Rattus norvegicus, UniProt P19327).
T2 sequence (P19327 whole entry): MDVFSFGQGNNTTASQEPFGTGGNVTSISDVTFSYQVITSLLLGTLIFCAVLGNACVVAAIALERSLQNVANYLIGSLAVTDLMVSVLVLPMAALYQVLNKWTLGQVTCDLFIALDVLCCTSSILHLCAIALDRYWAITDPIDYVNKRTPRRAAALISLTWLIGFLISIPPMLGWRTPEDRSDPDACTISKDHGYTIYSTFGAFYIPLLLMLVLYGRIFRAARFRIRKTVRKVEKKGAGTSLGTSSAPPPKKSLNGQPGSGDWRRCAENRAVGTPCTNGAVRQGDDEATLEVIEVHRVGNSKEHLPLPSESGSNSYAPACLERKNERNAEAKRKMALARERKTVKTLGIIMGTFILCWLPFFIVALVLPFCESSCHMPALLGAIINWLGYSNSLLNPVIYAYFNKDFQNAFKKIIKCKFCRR
Kind of experiment: In vitro binding affinity at 5-hydroxytryptamine receptor 1A receptor in rat hippocampal membranes by [3H]8-OH-DPAT displacement. It counts as cell membranes, Hippocampus.

The target of experiment [3] is T3, Adrenergic receptor alpha-1 (Rattus norvegicus, UniProt P15823+P23944+P43140).
T3 sequence (P15823 whole entry): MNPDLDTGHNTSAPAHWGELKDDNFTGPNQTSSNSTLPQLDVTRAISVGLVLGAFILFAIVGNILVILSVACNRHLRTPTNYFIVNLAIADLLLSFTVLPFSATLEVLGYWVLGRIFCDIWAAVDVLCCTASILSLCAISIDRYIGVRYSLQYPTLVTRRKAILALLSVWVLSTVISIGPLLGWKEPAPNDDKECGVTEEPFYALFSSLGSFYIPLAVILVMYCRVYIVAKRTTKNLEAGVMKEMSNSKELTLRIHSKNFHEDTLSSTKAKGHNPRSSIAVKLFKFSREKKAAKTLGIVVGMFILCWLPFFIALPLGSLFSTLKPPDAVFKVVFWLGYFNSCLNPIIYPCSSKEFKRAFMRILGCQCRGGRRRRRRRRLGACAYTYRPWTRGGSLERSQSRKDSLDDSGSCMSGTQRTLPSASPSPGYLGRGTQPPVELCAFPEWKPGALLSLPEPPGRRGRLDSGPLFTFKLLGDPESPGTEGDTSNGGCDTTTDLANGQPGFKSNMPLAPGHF
T3 sequence (P23944 whole entry): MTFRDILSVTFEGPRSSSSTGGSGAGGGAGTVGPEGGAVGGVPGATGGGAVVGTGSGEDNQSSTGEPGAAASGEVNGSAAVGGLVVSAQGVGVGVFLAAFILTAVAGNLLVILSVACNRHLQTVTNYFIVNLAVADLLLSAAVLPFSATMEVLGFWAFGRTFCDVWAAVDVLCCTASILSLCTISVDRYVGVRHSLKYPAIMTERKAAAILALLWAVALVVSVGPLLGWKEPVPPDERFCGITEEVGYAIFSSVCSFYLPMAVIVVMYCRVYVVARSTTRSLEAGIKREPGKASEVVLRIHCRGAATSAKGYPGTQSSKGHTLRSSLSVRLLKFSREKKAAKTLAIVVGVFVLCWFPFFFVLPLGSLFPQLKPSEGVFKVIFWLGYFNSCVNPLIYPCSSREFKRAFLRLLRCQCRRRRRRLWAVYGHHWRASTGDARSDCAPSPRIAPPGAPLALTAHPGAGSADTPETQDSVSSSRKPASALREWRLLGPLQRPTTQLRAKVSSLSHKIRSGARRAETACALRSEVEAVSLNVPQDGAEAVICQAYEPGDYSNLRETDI
T3 sequence (P43140 whole entry): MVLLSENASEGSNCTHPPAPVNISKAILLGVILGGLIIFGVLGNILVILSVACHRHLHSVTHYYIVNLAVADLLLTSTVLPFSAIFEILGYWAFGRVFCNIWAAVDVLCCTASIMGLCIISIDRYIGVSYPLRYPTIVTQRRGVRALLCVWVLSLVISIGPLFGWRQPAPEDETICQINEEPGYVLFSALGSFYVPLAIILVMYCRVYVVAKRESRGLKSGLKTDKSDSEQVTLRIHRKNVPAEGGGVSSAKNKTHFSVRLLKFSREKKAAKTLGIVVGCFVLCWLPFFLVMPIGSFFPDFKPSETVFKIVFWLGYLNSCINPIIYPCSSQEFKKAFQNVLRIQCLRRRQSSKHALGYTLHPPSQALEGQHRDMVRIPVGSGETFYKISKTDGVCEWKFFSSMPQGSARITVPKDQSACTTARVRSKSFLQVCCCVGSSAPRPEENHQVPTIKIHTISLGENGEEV
Kind of experiment: In vitro binding affinity towards alpha-1 adrenergic receptor by using [3H]prazosin in rat brain cortex membranes. It counts as cell membranes.

In the next experiment the target is T4, D(4) dopamine receptor (Homo sapiens, UniProt P21917).
T4 sequence (P21917 whole entry): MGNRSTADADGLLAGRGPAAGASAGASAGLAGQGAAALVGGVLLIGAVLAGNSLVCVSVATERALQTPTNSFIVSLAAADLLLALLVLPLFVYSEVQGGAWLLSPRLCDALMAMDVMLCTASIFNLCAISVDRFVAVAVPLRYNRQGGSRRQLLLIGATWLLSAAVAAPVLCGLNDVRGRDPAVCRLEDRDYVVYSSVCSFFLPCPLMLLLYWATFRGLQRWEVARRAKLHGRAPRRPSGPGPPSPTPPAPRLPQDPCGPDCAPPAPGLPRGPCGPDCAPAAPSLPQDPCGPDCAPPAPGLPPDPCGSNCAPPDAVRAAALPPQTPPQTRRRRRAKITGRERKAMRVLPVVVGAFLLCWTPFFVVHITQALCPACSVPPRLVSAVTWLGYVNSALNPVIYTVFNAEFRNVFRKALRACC
As to the kind of experiment: In vitro binding affinity at human Dopamine receptor D4.4 by [3H]YM-09151-2 displacement.

The target in experiment [4] is T5, D(2) dopamine receptor (Homo sapiens, UniProt P14416). Kind of experiment: In vitro binding affinity at human Dopamine receptor D2 (long) by [3H]spiroperidol displacement.
Experiment [5] deals with T5, D(2) dopamine receptor. Kind of experiment: In vitro binding affinity towards human Dopamine receptor D2L, using [3H]spiroperidol radioligand in Sf9 baculovirus expression.
The target in experiment [6] is T1, Adrenergic receptor alpha-1 (Rattus norvegicus). As to the kind of experiment: (§2) Tested in vitro for % inhibition against alpha-1 adrenergic receptor. Conditions: concentration not given here. It counts as protein assay. Set-up: concentration or dose not given beside the values. The gist of the method:
as §1

Experiment [7] shares this target. The description is as §2. It counts as protein assay. As to conditions: concentration not given here. The gist of the method:
as §1

Experiment [8] addresses T6, 5-hydroxytryptamine receptor 1A (Rattus norvegicus) (UniProt P19327).
T6 sequence (whole entry): T2 sequence (P19327 whole entry)
As to the kind of experiment: Tested in vitro for % inhibition against (serotonin)5-HT 1A receptor. Conditions: concentration not given here.

T5 sequence (P14416 whole entry): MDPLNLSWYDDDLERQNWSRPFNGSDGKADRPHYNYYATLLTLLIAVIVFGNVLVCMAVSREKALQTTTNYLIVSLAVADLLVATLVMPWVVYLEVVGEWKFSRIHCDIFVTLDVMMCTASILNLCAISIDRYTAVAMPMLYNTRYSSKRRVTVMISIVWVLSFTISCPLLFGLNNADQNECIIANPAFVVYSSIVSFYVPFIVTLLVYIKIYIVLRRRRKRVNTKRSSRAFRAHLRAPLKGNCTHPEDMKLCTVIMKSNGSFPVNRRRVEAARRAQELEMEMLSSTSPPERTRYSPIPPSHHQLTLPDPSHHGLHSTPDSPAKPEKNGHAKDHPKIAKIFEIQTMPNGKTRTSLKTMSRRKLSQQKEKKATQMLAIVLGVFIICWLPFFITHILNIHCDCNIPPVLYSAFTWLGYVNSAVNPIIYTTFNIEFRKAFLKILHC

For `COc1cccc(CCCCN2CCN(c3ccc(Cl)cc3)CC2)c1`, the inhibition in [1] stood at 25%. Also, the Ki was 514 nM in experiment [2], above 850 nM in [3], 204 nM at D(4) dopamine receptor and 2740 nM on D(2) dopamine receptor [4].

With `COc1cccc2c1CCN(CCN1CCN(c3ccc(Cl)cc3)CC1)C2=O`, the Ki in [2] turned out to be 451 nM; on D(2) dopamine receptor [5] it was 3.17 µM; in [3] it was 631 nM; at D(4) dopamine receptor it was 42 nM.

As for `COc1cccc2c1CCCC2NCCN1CCN(c2ccc(Cl)cc2)CC1.Cl.Cl` (stereo unspecified), the inhibition constant (Ki) in experiment [2] was 821 nM; in experiment [3], above 850 nM; at D(4) dopamine receptor it was 32 nM; on D(2) dopamine receptor [4] it was 3180 nM. The same compound returned an inhibition in [6] of 27%.

With `COc1ccc2c(c1)C(CCCN1CCN(c3ccc(Cl)cc3)CC1)CCC2` (stereo unspecified), the Ki in experiment [2] is 708 nM; in [3], above 850 nM; on D(4) dopamine receptor, 391 nM; on D(2) dopamine receptor [4] it was 980 nM. Further, in [6], the inhibition was found to be 19%.

For the compound `COc1cccc(C(=O)CCCN2CCN(c3ccc(Cl)cc3)CC2)c1`, the Ki was found to be 183 nM in experiment [2], 908 nM in experiment [3], 4 nM on D(4) dopamine receptor and 2550 nM at D(2) dopamine receptor [4].

Take `COc1ccc2c(c1)C(=O)N(CCN1CCN(c3ccc(Cl)cc3)CC1)CC2`: the Ki in [2] is 11 nM; in experiment [3], above 850 nM; at D(4) dopamine receptor it was 141 nM; at D(2) dopamine receptor [4], 3960 nM. In experiment [6], this compound showed an inhibition of 33%.

For the compound `COc1ccc2c(c1)C(NCCN1CCN(c3ccc(Cl)cc3)CC1)CCC2` (stereo unspecified), the Ki in experiment [2] was above 850 nM; in [3], above 850 nM; at D(4) dopamine receptor it was 46 nM; on D(2) dopamine receptor [4], 262 nM. This compound had an inhibition in experiment [6] of 37%.

On to `COc1cccc(C(=O)CCCCCN2CCN(c3ccc(Cl)cc3)CC2)c1`, for which the Ki was 45 nM in experiment [2], 678 nM in experiment [3], 280 nM on D(4) dopamine receptor and above 850 nM at D(2) dopamine receptor [4].

For the compound `COc1cccc(CNCCN2CCN(c3ccc(Cl)cc3)CC2)c1`, the Ki in experiment [2] is above 850 nM; in [3], above 850 nM; at D(4) dopamine receptor, 23 nM; on D(2) dopamine receptor [4] it was 5000 nM. The same compound had an inhibition in experiment [6] of 12%.

For the compound `COc1cccc(C(=O)CCCCN2CCN(c3ccc(Cl)cc3)CC2)c1`, the Ki was 37 nM in experiment [2], 146 nM in experiment [3], 21 nM at D(4) dopamine receptor and above 850 nM at D(2) dopamine receptor [4].

For `COc1cccc(C(=O)N(C)CCN2CCN(c3ccc(Cl)cc3)CC2)c1`, the inhibitory constant (Ki) in experiment [2] was above 850 nM; in experiment [3] it was above 850 nM; on D(4) dopamine receptor, 180 nM; on D(2) dopamine receptor [4], above 850 nM. For the same compound, the values for the inhibition in experiment [7] and in [8] were 22% and 18%, respectively.

For the compound `COc1cccc2c1CCCC2CCCN1CCN(c2ccc(Cl)cc2)CC1` (stereo unspecified), the Ki in [2] is 105 nM; in experiment [3], above 850 nM; at D(4) dopamine receptor, 416 nM; at D(2) dopamine receptor [4] it was 3400 nM. The inhibition in experiment [6] is 34%.

As for `COc1cccc(NC(=O)CCN2CCN(c3ccc(Cl)cc3)CC2)c1`, the Ki was 859 nM in [2], 303 nM in [3], 42 nM at D(4) dopamine receptor and 282 nM at D(2) dopamine receptor [4].

As usually defined, the inhibition is the share of the control response that was lost under treatment. In general, Ki refers to a measure of affinity in units of concentration, obtained from inhibition or displacement.
